According to ChEMBL document CHEMBL1129643 (J Med Chem, 1996):

Legend:
[1] = target: T1, Alpha-1A adrenergic receptor (Rattus norvegicus, UniProt P43140); experiment: Binding affinity to the alpha-1 adrenergic receptor using a radioligand [3H]prazosin binding assay in rat brain membranes; assay type: cell membranes
T1 sequence (P43140 whole entry): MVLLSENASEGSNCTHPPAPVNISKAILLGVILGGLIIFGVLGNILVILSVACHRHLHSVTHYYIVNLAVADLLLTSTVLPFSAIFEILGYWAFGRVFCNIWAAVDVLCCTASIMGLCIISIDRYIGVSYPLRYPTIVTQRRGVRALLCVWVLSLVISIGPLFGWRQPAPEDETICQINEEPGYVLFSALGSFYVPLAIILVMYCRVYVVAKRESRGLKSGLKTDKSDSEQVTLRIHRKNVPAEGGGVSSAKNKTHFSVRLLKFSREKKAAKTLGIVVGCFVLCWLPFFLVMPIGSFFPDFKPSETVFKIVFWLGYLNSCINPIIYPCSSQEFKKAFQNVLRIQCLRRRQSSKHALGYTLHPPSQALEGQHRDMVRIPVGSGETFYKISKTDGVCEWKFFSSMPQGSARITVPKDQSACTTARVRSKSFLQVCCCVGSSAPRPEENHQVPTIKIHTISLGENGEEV

[2] = target: 5-hydroxytryptamine receptor 2A (Rattus norvegicus, UniProt P14842); experiment: Binding affinity to serotonin 5-hydroxytryptamine 2A receptors using a radioligand [3H]ketanserin binding assay in rat cortical membranes; assay type: cell membranes
5-hydroxytryptamine receptor 2A, sequence (P14842 whole entry): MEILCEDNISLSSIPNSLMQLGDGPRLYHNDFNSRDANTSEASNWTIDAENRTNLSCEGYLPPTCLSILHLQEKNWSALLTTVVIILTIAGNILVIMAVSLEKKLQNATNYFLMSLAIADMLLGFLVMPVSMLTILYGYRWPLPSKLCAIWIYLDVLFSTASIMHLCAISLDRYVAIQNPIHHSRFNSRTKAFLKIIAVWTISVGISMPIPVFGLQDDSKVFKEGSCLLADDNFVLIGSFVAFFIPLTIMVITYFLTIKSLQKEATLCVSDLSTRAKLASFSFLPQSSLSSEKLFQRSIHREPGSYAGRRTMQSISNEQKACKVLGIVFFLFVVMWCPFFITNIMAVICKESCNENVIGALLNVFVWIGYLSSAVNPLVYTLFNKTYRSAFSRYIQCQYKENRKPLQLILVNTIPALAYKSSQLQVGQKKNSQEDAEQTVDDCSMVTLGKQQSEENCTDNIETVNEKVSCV

D(2) dopamine receptor = D(2) dopamine receptor (Rattus norvegicus, UniProt P61169); experiment: Binding affinity to dopamine receptor D2 using a [3H]-spiperone binding assay in rat cortical membranes; assay type: cell membranes
D(2) dopamine receptor, sequence (P61169 whole entry): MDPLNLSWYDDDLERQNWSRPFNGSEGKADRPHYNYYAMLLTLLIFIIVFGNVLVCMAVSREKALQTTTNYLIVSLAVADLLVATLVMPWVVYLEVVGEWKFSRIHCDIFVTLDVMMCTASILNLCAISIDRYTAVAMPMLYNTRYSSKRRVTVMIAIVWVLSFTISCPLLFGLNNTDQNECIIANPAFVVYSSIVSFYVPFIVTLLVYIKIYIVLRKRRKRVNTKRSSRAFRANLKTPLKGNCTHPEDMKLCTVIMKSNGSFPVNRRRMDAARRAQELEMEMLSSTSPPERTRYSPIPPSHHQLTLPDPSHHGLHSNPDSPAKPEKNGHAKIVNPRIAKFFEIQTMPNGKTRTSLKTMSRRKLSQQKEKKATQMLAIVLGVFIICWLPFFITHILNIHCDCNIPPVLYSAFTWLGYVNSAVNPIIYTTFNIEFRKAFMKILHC

Rattus norvegicus [3] = experiment: Antagonism of Pergolide-Induced Circling Behavior in rats with unilateral 6-OHDA Lesions after 2 hr of sc injection; assay type: functional
Procedure, shortened: (§1)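 Rats with unilateral 6-OHDA lesions were given pergolide (0.050 µmol/kg, sc) to induce contralateral circling. Test compound was injected sc 2 h before pergolide. The effect of each dose was expressed as percent of the mean of control sessions held one week before and one week after the test session for each rat. At least four rats were used per dose.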

Rattus norvegicus [4] = experiment: Effective dose was measured to inhibit 50% of quipazine induced head twitches in rat after 24 hr of peroral administration; conditions: po
Rattus norvegicus [5] = experiment: Effective dose was measured to inhibit 50% of quipazine induced head twitches in rat after 24 hr r of subcutaneous administration; assay type: functional; conditions: sc
Procedure, shortened: (§2)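 Rats received test compound sc or po, 2 or 24 h before quipazine (15 µmol/kg, sc). Head twitches were counted 30–40 min after quipazine. Counts were expressed as percent of a quipazine-treated control group, with at least four animals per dose.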

Rattus norvegicus [6] = experiment: Effective dose was measured to inhibit 50% of quipazine induced head twitches in rat after 2 hr of subcutaneous administration; assay type: functional; conditions: sc; procedure, shortened: as §2
Rattus norvegicus [7] = experiment: Effective dose was measured to inhibit 50% of quipazine induced head twitches in rat after 24 hr r of peroral administration; assay type: functional; conditions: po; procedure, shortened: as §2
Rattus norvegicus [8] = species: Rattus norvegicus; experiment: Effective dose was measured as fifty percent inhibition of Pergolide induced rotations in rat; assay type: functional; procedure, shortened: as §1

IC50 [1]	IC50 [2]	IC50 (D(2) dopamine receptor)	Structure (SMILES)	further results
0.023 µM	–	–	CN(CCN1CCNC1=O)Cc1cn(-c2ccc(F)cc2)c2ccc(Cl)cc12	–
0.6 µM	–	–	CC(C)N1CCN(CCN(C)CCOc2cn(-c3ccc(F)cc3)c3cc(Cl)ccc23)C1=O	–
0.31 µM	0.1 µM	4.8 µM	CN(C)CCCCc1cn(-c2ccc(F)cc2)c2ccc(Cl)cc12	–
0.82 µM	0.042 µM	–	CN(C)CCSc1cn(-c2ccc(F)cc2)c2ccc(Cl)cc12	–
0.073 µM	–	–	CN(C)CCCc1cn(-c2ccc(F)cc2)c2ccc(Cl)cc12	–
0.15 µM	0.1 µM	0.0024 µM	CN1CCN(CCOc2cn(-c3ccc(F)cc3)c3ccc(Cl)cc23)CC1	ED50 (Rattus norvegicus [3]): 0.048 µmol/kg
0.65 µM	–	0.79 µM	CN(CCSc1cn(-c2ccc(F)cc2)c2ccc(Cl)cc12)CCN1CCNC1=O	–
0.017 µM	–	–	CN(C)CCOc1cn(-c2ccc(F)cc2)c2ccc(Cl)cc12	–
0.4 µM	0.0058 µM	0.19 µM	CC(C)N1CCN(CCN(C)CCc2cn(-c3ccc(F)cc3)c3cc(Cl)ccc23)C1=O	–
> 0.1 µM	0.027 µM	0.024 µM	CN(C)CCCOc1cn(-c2ccc(F)cc2)c2ccc(Cl)cc12	–
> 0.1 µM	0.11 µM	0.02 µM	CN(CCCCN1CCNC1=O)Cc1cn(-c2ccc(F)cc2)c2ccc(Cl)cc12	–
0.054 µM	0.0019 µM	0.4 µM	CN(CCCN1CCNC1=O)CCc1cn(-c2ccc(F)cc2)c2cc(Cl)ccc12	ED50 (Rattus norvegicus [5]): 8.5 µmol/kg; ED50 (Rattus norvegicus [6]): 4.7 µmol/kg
0.11 µM	–	–	Fc1ccc(-n2cc(OCCN3CCOCC3)c3cc(Cl)ccc32)cc1	–
0.041 µM	–	–	CN(CCOc1cn(-c2ccc(F)cc2)c2cc(Cl)ccc12)CCN1CCNC1=O	ED50 (Rattus norvegicus [7]): 0.25 µmol/kg; ED50 (Rattus norvegicus [6]): 0.63 µmol/kg
0.088 µM	–	–	C#CCN(CCOc1cn(-c2ccc(F)cc2)c2ccc(Cl)cc12)CCN1CCNC1=O	–
0.17 µM	–	–	CN(C)CCOc1cn(-c2ccc(F)cc2)c2cc(Cl)ccc12	–
0.012 µM	–	–	CCN(CCOc1cn(-c2ccc(F)cc2)c2ccc(Cl)cc12)CCN1CCNC1=O	–
–	0.049 µM	–	CNc1cc(OC)c(C(=O)N[C@H]2CCN(Cc3ccccc3)[C@H]2C)cc1Cl [NEMONAPRIDE]	ED50 (Rattus norvegicus [3]): 0.0057 µmol/kg

Continued, compound first:

Structure (SMILES)	IC50 [1]	IC50 [2]	IC50 (D(2) dopamine receptor)	further results
CN(CCCc1cn(-c2ccc(F)cc2)c2ccc(Cl)cc12)CCN1CCNC1=O	0.043 µM	–	–	–
CN(CCc1cn(-c2ccc(F)cc2)c2ccc(Cl)cc12)CCN1CCNC1=O	0.015 µM	–	–	–
CN(CCc1cn(-c2ccc(F)cc2)c2cc(Cl)ccc12)CCN1CCNC1=O	0.014 µM	0.00095 µM	0.59 µM	–
CN(C)CCc1cn(-c2ccc(F)cc2)c2cc(Cl)ccc12	0.13 µM	0.0055 µM	0.65 µM	–
Fc1ccc(-n2cc(OCCN3CCCCC3)c3cc(Cl)ccc32)cc1	0.032 µM	–	–	–
CN(C)Cc1cn(-c2ccc(F)cc2)c2ccc(Cl)cc12	0.018 µM	–	–	–
CC(C)N1CCN(CCN2CCC(c3cn(-c4ccc(F)cc4)c4cc(Cl)ccc34)CC2)C1=O	–	–	–	ED50 (Rattus norvegicus [4]): 0.055 µmol/kg; ED50 (Rattus norvegicus [5]): 0.052 µmol/kg; ED50 (Rattus norvegicus [3]): > 17 µmol/kg; ED50 (Rattus norvegicus [6]): 0.11 µmol/kg
CN(C)CCc1cn(-c2ccc(F)cc2)c2ccc(Cl)cc12	0.04 µM	–	–	–
CN(CCCN1CCNC1=O)CCc1cn(-c2ccc(F)cc2)c2ccc(Cl)cc12	0.014 µM	–	–	–
CN(CCOc1cn(-c2ccc(F)cc2)c2ccc(Cl)cc12)CCN1CCNC1=O	0.0057 µM	–	–	ED50 (Rattus norvegicus [5]): > 9.1 µmol/kg; ED50 (Rattus norvegicus [3]): 3.6 µmol/kg; ED50 (Rattus norvegicus [6]): 0.32 µmol/kg
Cc1nc2sccn2c(=O)c1CCN1CCC(=C(c2ccc(F)cc2)c2ccc(F)cc2)CC1 [RITANSERIN]	–	–	–	ED50 (Rattus norvegicus [8]): > 21 µmol/kg; ED50 (Rattus norvegicus [5]): 0.98 µmol/kg; ED50 (Rattus norvegicus [6]): 0.1 µmol/kg
O=C1NCCN1CCN1CCC(c2cn(-c3ccc(F)cc3)c3ccc(Cl)cc23)CC1 [SERTINDOLE]	–	–	–	ED50 (Rattus norvegicus [5]): 0.03 µmol/kg; ED50 (Rattus norvegicus [7]): 0.039 µmol/kg; ED50 (Rattus norvegicus [3]): 3.7 µmol/kg; ED50 (Rattus norvegicus [6]): 0.035 µmol/kg
